Experimental data as given in ChEMBL document CHEMBL1123985, “Oral absorption of cephalosporin antibiotics. 1. Synthesis, biological properties, and oral bioavailability of 7-(arylacetamido)-3-chloro cephalosporins in animals” (J Med Chem, 1988).
Values after ≈ are worked out from the molar mass of the structure shown.

Tests used:
[1] = tested on: Mus musculus; experiment: Efficacy against mouse infected ip with park strain of Streptococcus pneumoniae administered po to 19-21-g random sex ICR mice at 1 hr and 5 hr; format: functional
Outline: (§1)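 ICR mice, random sex, 19-21 g, challenged ip with 50-500 LC50 from a frozen organism pool; compound given sc or po at 1 and 5 h after challenge, five 2-fold dose levels, eight mice per level; ED50 derived.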

[2] = tested on: Staphylococcus aureus; experiment: Minimum inhibitory concentration against V41 strain of Staphylococcus aureus; format: functional
[3] = Oral bioavailability in mouse; format: ADME, organism-based; conditions: in vivo
Outline: (§2)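 Male Cox mice given water and liquid diet overnight; 20 mg/kg in saline (2 mg/mL) sc or orally; urine from collection cages plus bladder contents over 2 h; activity by agar well assay with Bacillus subtilis ATCC 6633. Bioavailability from percent dose excreted in urine after oral vs parenteral dosing.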

[4] = tested on: Streptococcus pneumoniae; experiment: Minimum inhibitory concentration against park strain of Streptococcus pneumoniae
[5] = tested on: Staphylococcus aureus; experiment: Minimum inhibitory concentration against S13E strain of Staphylococcus aureus; format: functional
[6] = tested on: Mus musculus; experiment: Efficacy against mouse infected ip with C203 strain of Streptococcus pyogenes, administered sc to 19-21-g random sex ICR mice at 1 hr and 5 hr; format: functional; outline: as §1
[7] = Oral bioavailability in dog (female mongrel); format: ADME, organism-based, Canis lupus familiaris; conditions: in vivo
Outline: (§3)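 Six female mongrel dogs (14-23 kg) fasted overnight, bladder catheterized; single 15 mg/kg solution doses by stomach tube (in water, total 500 mL) or cephalic vein (saline or pH 6.0 NaCl/phosphate/acetate buffer). Plasma sampled at intervals; activity by disk-plate agar diffusion against E. coli MB 3804, standards in dog serum or buffer. AUC μg min/mL, mean ± SEM; BA from iv vs po AUC and urinary recovery.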

[8] = Area under plasma concentration vs time curve observed in Rhesus monkeys after, iv administration of single 30 mg/kg dose; format: ADME, organism-based, Macaca mulatta; set-up: dose 30 mg/kg, route intravenous; conditions: rhesus monkey
Outline: (§4)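 Rhesus monkeys, adult males, six animals per compound, each given drug orally and iv; fasted overnight. Single 30 mg/kg solution doses, by nasogastric tube (in water) or saphenous vein (in isotonic lactated Ringer). Plasma sampled at intervals, frozen at -70 °C, antibacterial activity by microbiological assay. AUC in μg min/mL; oral bioavailability from oral vs iv AUC.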

[9] = tested on: Mus musculus; experiment: Efficacy against mouse infected ip with 3055 strain of Staphylococcus aureus, administered sc to 19-21-g random sex ICR mice at 1 hr and 5 hr; format: functional; outline: as §1
[10] = tested on: Klebsiella aerogenes; experiment: Minimum inhibitory concentration against EB17 strain of Enterobacter aerogenes; format: functional
[11] = tested on: Haemophilus influenzae; experiment: Minimum inhibitory concentration against sens CL strain of Haemophilus influenzae; format: functional
[12] = tested on: Staphylococcus epidermidis; experiment: Minimum inhibitory concentration against 222 strain of Staphylococcus epidermidis; format: functional
[13] = tested on: Canis familiaris; experiment: Area under plasma concentration vs time curve observed in female mongrel dogs after, iv administration of single 15 mg/kg dose; format: ADME, organism-based, Canis lupus familiaris; set-up: dose 15 mg/kg, route intravenous; conditions: dog, in vivo; outline: as §3
[14] = dose in urine (24-h urine excretion) in female mongrel dogs after, oral administration of single 15 mg/kg dose; format: ADME, organism-based, Canis lupus familiaris; set-up: dose 15 mg/kg, route oral; conditions: dog
Outline: (§5)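 Female mongrel dogs (n=6), bladder catheter; urine collected at intervals after single 15 mg/kg iv or oral solution dose, frozen; antibiotic activity by disk-plate agar diffusion against E. coli MB 3804 with standards in pH 6.0 buffer; percent of dose recovered in urine.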

[15] = Minimum inhibitory concentration against N9 strain of Shigella sonnei; format: functional
[16] = dose in urine (24-h urine excretion) in female mongrel dogs after, iv administration of single 15 mg/kg dose; format: ADME, organism-based, Canis lupus familiaris; set-up: dose 15 mg/kg, route intravenous; conditions: dog; outline: as §5
[17] = tested on: Streptococcus pyogenes; experiment: Minimum inhibitory concentration against Streptococcus pyogenes C203; format: functional
[18] = tested on: Mus musculus; experiment: Efficacy against mouse infected ip with C203 strain of Streptococcus pyogenes, administered po to 19-21-g random sex ICR mice at 1 hr and 5 hr; format: functional; outline: as §1
[19] = tested on: Salmonella; experiment: Minimum inhibitory concentration against X514 strain of Salmonella; format: functional
[20] = Oral bioavailability in Rhesus monkey; format: ADME, organism-based, Macaca mulatta; conditions: in vivo; outline: as §4
[21] = tested on: Staphylococcus aureus; experiment: Minimum inhibitory concentration against 3055 strain of Staphylococcus aureus
[22] = tested on: Mus musculus; experiment: Efficacy against mouse infected ip with park strain of Streptococcus pneumoniae administered sc to 19-21-g random sex ICR mice at 1 hr and 5 hr; format: functional; outline: as §1
[23] = tested on: Klebsiella pneumoniae; experiment: Minimum inhibitory concentration against X68 strain of Klebsiella pneumoniae; format: functional
[24] = tested on: Streptococcus pyogenes; experiment: Minimum inhibitory concentration against C203 strain of Streptococcus pyogenes
[25] = tested on: Staphylococcus epidermidis; experiment: Minimum inhibitory concentration against Epil strain of Staphylococcus epidermidis; format: functional
[26] = tested on: Canis familiaris; experiment: Area under plasma concentration vs time curve observed in female mongrel dogs after, oral administration of single 15 mg/kg dose; format: ADME, organism-based, Canis lupus familiaris; set-up: dose 15 mg/kg, route oral; conditions: dog, in vivo; outline: as §3
[27] = Area under plasma concentration vs time curve observed in Rhesus monkeys after oral administration of single 30 mg/kg dose; format: ADME, organism-based, Macaca mulatta; set-up: dose 30 mg/kg, route oral; conditions: rhesus monkey; outline: as §4
[28] = tested on: Streptococcus pneumoniae; experiment: Minimum inhibitory concentration against Park strain of Streptococcus pneumoniae; format: functional
[29] = tested on: Haemophilus influenzae; experiment: Minimum inhibitory concentration against res 76 strain of Haemophilus influenzae; format: functional
[30] = tested on: Mus musculus; experiment: Efficacy against mouse infected ip with 3055 strain of Staphylococcus aureus, administered po to 19-21-g random sex ICR mice at 1 hr and 5 hr; format: functional; outline: as §1
[31] = tested on: Staphylococcus aureus; experiment: Minimum inhibitory concentration against X1.1 strain of Staphylococcus aureus; format: functional
[32] = tested on: Escherichia coli; experiment: Minimum inhibitory concentration against EC14 strain Escherichia coli; format: functional
[33] = Percent of urinary recovery in rats after, sc administration of single 20 mg/kg dose in solution (N,range); format: ADME, organism-based; set-up: dose 20 mg/kg, route subcutaneous; conditions: rat, urine, read-out: Recovery
Outline: (§6)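 Male Wistar rats (200-300 g), jugular-cannulated, upper GI emptied by light cycle; 20 mg/kg in saline (6 mg/mL) sc or orally. Urine collected in wire-bottom cages, assayed by B. subtilis agar well method. Mean ± SD recovery with N and range; bioavailability = oral over mean sc recovery.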

[34] = Percent of urinary recovery in rats after, oral administration of single 20 mg/kg dose in solution (N,range); format: ADME, organism-based; set-up: dose 20 mg/kg, route oral; conditions: rat, urine, read-out: Recovery; outline: as §6
[35] = Bioavailability in rat; format: ADME, organism-based; conditions: in vivo; outline: as §6
[36] = tested on: Streptococcus pneumoniae; experiment: Minimum inhibitory concentration against Park strain of Streptococcus pneumoniae
[37] = Mean plasma levels in rats 2 hr after iv administration of 100 mg/kg of probenecid 5 min prior to test compound; format: ADME, organism-based; set-up: dose 100 mg/kg, route intravenous; conditions: rat, read-out: Plasma levels
Outline: (§7)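 Rats, jugular vein cannulated (two per group), test compound iv 20 mg/kg; probenecid 100 mg/kg iv 5 min before in treated groups. Heparinized plasma sampled at 5, 20, 40 min and 1, 2, 3 h, assayed microbiologically (B. subtilis agar well). AUC 0-3 h in μg min/mL; half-life in min.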

[38] = Mean plasma levels in rats 1 hr after iv administration of 100 mg/kg of probenecid 5 min prior to test compound; format: ADME, organism-based; set-up: dose 100 mg/kg, route intravenous; conditions: rat, read-out: Plasma levels; outline: as §7
[39] = Mean plasma levels in rats 20 min after iv administration of 100 mg/kg of probenecid 5 min prior to test compound; format: ADME, organism-based; set-up: dose 100 mg/kg, route intravenous; conditions: rat, read-out: Plasma levels; outline: as §7
[40] = Mean plasma levels in rats at a time 5 min after iv administration of 100 mg/kg of probenecid 5 min prior to test compound; format: ADME, organism-based; set-up: dose 100 mg/kg, route intravenous; conditions: rat, read-out: Plasma levels; outline: as §7
[41] = Mean plasma levels in rats 3h after intravenous administration of 20 mg/kg of compound; format: ADME, organism-based; set-up: dose 20 mg/kg, route intravenous; conditions: rat, read-out: Plasma levels; outline: as §7
[42] = Area under plasma concentration vs time curve observed in rats for 0-3 h; format: ADME; set-up: time < 3 hr; conditions: rat; outline: as §7
[43] = Compound was tested for percent of oral bioavailability in mice; 56-74; format: ADME, organism-based; conditions: mouse, in vivo, read-out: Bioavailabiility; outline: as §2
[44] = Dose in urine (24-h urine excretion) in female mongrel dogs after oral administration of single 15 mg/kg dose; format: ADME, organism-based, Canis lupus familiaris; set-up: dose 15 mg/kg, route oral; conditions: dog; outline: as §5
[45] = Mean plasma levels in rats 40 min after iv administration of 100 mg/kg of probenecid 5 min prior to test compound; format: ADME, organism-based; set-up: dose 100 mg/kg, route intravenous; conditions: rat, read-out: Plasma levels; outline: as §7
[46] = Dose in urine (24-h urine excretion) in female mongrel dogs after iv administration of single 15 mg/kg dose; format: ADME, organism-based, Canis lupus familiaris; set-up: dose 15 mg/kg, route intravenous; conditions: dog; outline: as §5
[47] = Half-life of the compound; format: ADME; outline: as §7

Structure (SMILES) | MIC [2] | MIC [4] | MIC [5] | bioavailability [7] | AUC [8] | MIC [10] | MIC [11] | MIC [12] | AUC [13] | MIC [15] | MIC [17] | MIC [19] | bioavailability [20] | MIC [21] | MIC [23] | MIC [24] | MIC [25] | AUC [26] | AUC [27] | MIC [29] | further results
O=C(Cc1csc2ccccc12)N[C@@H]1C(=O)N2C(C(=O)O)=C(Cl)CS[C@H]12 | 8 µg/mL (≈ 19.6 µM) | 0.06 µg/mL (≈ 0.147 µM) | 8 µg/mL (≈ 19.6 µM) | < 3% | 86800 ng·h/mL | > 128 µg/mL | 1 µg/mL (≈ 2.45 µM) | 0.25 µg/mL (≈ 0.611 µM) | 29300 ng·h/mL | 128 µg/mL (≈ 313 µM) | 0.06 µg/mL (≈ 0.147 µM) | 128 µg/mL (≈ 313 µM) | 1.3% | 0.25 µg/mL (≈ 0.611 µM) | 128 µg/mL (≈ 313 µM) | 0.06 µg/mL (≈ 0.147 µM) | 1 µg/mL (≈ 2.45 µM) | < 800 ng·h/mL | 1170 ng·h/mL | 0.25 µg/mL (≈ 0.611 µM) | ED50 [1]: 36.2 mg/kg; bioavailability [3]: 47%; ED50 [6]: 3.8 mg/kg; ED50 [9]: 0.62 mg/kg; dose excreted [14]: 1.5%; dose excreted [16]: 20%; ED50 [18]: 5.5 mg/kg; ED50 [22]: 14.8 mg/kg; MIC [28]: 0.125 µg/mL (≈ 0.306 µM); ED50 [30]: 1.51 mg/kg; MIC [31]: 0.125 µg/mL (≈ 0.306 µM); MIC [32]: 64 µg/mL (≈ 157 µM)
O=C(COc1ccccc1)N[C@@H]1C(=O)N2C(C(=O)O)=C(Cl)CS[C@H]12 | 8 µg/mL (≈ 21.7 µM) | 0.06 µg/mL (≈ 0.163 µM) | 16 µg/mL (≈ 43.4 µM) | 30% | 38000 ng·h/mL | > 128 µg/mL | 1 µg/mL (≈ 2.71 µM) | 0.25 µg/mL (≈ 0.678 µM) | 57500 ng·h/mL | > 128 µg/mL | 0.125 µg/mL (≈ 0.339 µM) | > 128 µg/mL | 13.1% | 0.25 µg/mL (≈ 0.678 µM) | 128 µg/mL (≈ 347 µM) | 0.06 µg/mL (≈ 0.163 µM) | 4 µg/mL (≈ 10.8 µM) | 16700 ng·h/mL | 5000 ng·h/mL | 2 µg/mL (≈ 5.42 µM) | dose excreted [33]: 43.8%; dose excreted [34]: 10.1%; bioavailability [35]: 23.1%; MIC [36]: 0.125 µg/mL (≈ 0.339 µM); concentration at 2 h [37]: 4600 ng/mL; concentration at 1 h [38]: 18400 ng/mL; concentration at 20 min [39]: 39100 ng/mL; concentration at 5 min [40]: 66000 ng/mL; concentration at 3 h [41]: 500 ng/mL; AUC at 3 h [42]: 51400 ng·h/mL; bioavailability [43]: 56%; dose excreted [44]: 18%; concentration at 40 min [45]: 25200 ng/mL; dose excreted [46]: 48%; MIC [31]: 0.25 µg/mL (≈ 0.678 µM); half-life [47]: 30 min; MIC [32]: 64 µg/mL (≈ 174 µM)
